The values that follow come from ChEMBL document CHEMBL1158588, “Discovery of brain-penetrant, orally bioavailable aminothienopyridazine inhibitors of tau aggregation” (J Med Chem, 2010).

The species named for one data set is Homo sapiens. Kind of data set: Inhibition of human full length tau40 protein-mediated bovine brain tubulin assembly at 62.5 uM by MT assembly assay. The gist of the method:
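Wild-type full-length human tau40 (2N4R, 25 µM) was preincubated with compound at 62.5 µM in RAB pH 6.9 for 120 min at room temperature. Bovine brain tubulin and GTP were then added, giving final concentrations of 30 µM tubulin, 20 µM tau, 50 µM compound and 2 mM GTP. Absorbance at 340 nm was read every minute for 45 min at 37 °C.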

Data set [1] can be described thus: Aqueous solubility in sodium acetate buffer at pH 7.0 by turbidimetric measurements. It counts as physicochemical. Put shortly: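 Compounds were serially diluted 2.5-fold in DMSO, then diluted 100-fold into 100 mM NaOAc pH 7.0 (final 200 µM down to 0.03 µM, 1% DMSO). Plates were agitated for 2.5 h and absorbance was read at 550–700 nm with the DMSO blank subtracted. The solubility limit was taken as the concentration before the one where mean absorbance exceeded 0.03 AU.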

Data set [2] can be described thus: Inhibition of heparin-induced K18PL tau protein aggregation assessed as thioflavin T binding by fluorescence assay relative to control. The settings on record: concentration not given here.
A short description of data set [3]: Inhibition of K18PL tau protein aggregation by orthogonal sedimentation based SDS-PAGE relative to control. The settings on record: concentration not given here.
Data set [4] in a line: Inhibition of tau40 protein aggregation by orthogonal sedimentation based SDS-PAGE relative to control. The settings on record: concentration not given here. Details: concentration or dose not given beside the values.
A further data set has as its system HEK293. Kind of data set: Cytotoxicity against HEK293 cells up to 100 uM after 72 hrs by alamar blue assay. Conditions: human, hek293, 72 h. It counts as cell-based. The gist of the method:
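HEK-293 cells were plated at 20,000 per well in DMEM with 10% FCS. After 24 h, half-log compound dilutions starting at 200 µM were added. Cells were cultured for 72 h, and viability was read by Alamar blue fluorescence. CC50 values were fitted from the curves.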
(In general: Resazurin is reduced to fluorescent resorufin, in cell work by metabolically active cells.)

A further data set has as its system Brain. Kind of data set: Drug level in brain of B6C3F1 mouse at 5 mg/kg, ip by LC-MS/MS analysis. It counts as ADME, organism-based. Details: dose 5 mg/kg, route intraperitoneal. The settings on record: in vivo. The gist of the method:
(§1)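 Three female B6C3F1 mice per compound were given 5 mg/kg i.p. Brain and plasma were sampled at a single 1 h time point. Brain was homogenized 1:2 w/v in 10 mM ammonium acetate pH 5.7, and plasma was collected in EDTA. Samples were extracted with acetonitrile and quantified by LC-MS/MS MRM against spiked calibration curves. B/P was taken as the brain/plasma ratio.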

The subject of data set [5] is Plasma. Kind of data set: Drug level in plasma of B6C3F1 mouse at 5 mg/kg, ip by LC-MS/MS analysis. It is filed as ADME, organism-based. Conditions: in vivo. Details: dose 5 mg/kg, route intraperitoneal. Put shortly:
as §1

The nature of data set [6]: Ratio of drug level from brain to plasma of B6C3F1 mouse at 5 mg/kg, ip by LC-MS/MS analysis. Details: dose 5 mg/kg, route intraperitoneal. It counts as ADME, organism-based. The gist of the method:
as §1

Data set [7] can be described thus: Ratio of drug level from brain to plasma of B6C3F1 mouse at 2 mg/kg, iv. Details: dose 2 mg/kg, route intravenous. Conditions: read-out: BPR. It counts as ADME, organism-based. Put shortly:
(§2)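 Female B6C3F1 mice, two months old, given 2 mg/kg i.v., three mice per time point at 0.5, 1, 2, 4, 8 and 16 h. Brain hemispheres were homogenized in 10 mM ammonium acetate pH 5.7, and plasma was taken from EDTA blood. Both were extracted with acetonitrile and measured by LC-MS/MS (MRM) against spiked standard curves at 4–4000 ng/mL.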

Data set [8] has as its system Plasma. Kind of data set: Elimination half life in plasma of B6C3F1 mouse at 2 mg/kg, iv. It counts as ADME, organism-based. Details: dose 2 mg/kg, route intravenous. Conditions: in vivo. The gist of the method: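 Female B6C3F1 mice received 2 mg/kg i.v., three per time point. Plasma levels were measured by LC-MS/MS with 1/x-weighted calibration, averaging triplicate injections. Half-life was derived from the elimination rate constant, taken as the slope of ln plasma concentration against time over the 4, 8 and 16 h points.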

Data set [9] in a line: AUC (0.5 to 16 hrs) in plasma of B6C3F1 mouse at 5 mg/kg, po. It is filed as ADME, organism-based. Details: time 0.5-16 hr, dose 5 mg/kg, route oral. The gist of the method:
(§3)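 Mice were dosed by oral gavage at 5 mg/kg. […] Bioavailability was obtained by comparing plasma AUC after oral dosing with AUC after 2 mg/kg i.v.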

Data set [10] can be described thus: Oral bioavailability in B6C3F1 mouse at 5 mg/kg. Conditions: in vivo. It counts as ADME, organism-based. Put shortly: as §3
Data set [11] can be described thus: AUC (0.5 to 16 hrs) in brain of B6C3F1 mouse at 2 mg/kg, iv. It is filed as ADME, organism-based. Details: time upper 16 hr, time lower 0.5 hr, dose 2 mg/kg, route intravenous. Put shortly: as §2
Data set [12] in a line: AUC (0.5 to 16 hrs) in plasma of B6C3F1 mouse at 2 mg/kg, iv. It counts as ADME, organism-based. Details: time upper 16 hr, time lower 0.5 hr, dose 2 mg/kg, route intravenous. Put shortly: as §2

SMILES strings stand for the structures. ≈ marks a conversion by molar mass, not a printed value. Calls of active or inactive are those of the source. The rule behind the calls is not given here.

In general, inhibition refers to how much of the control response was suppressed. Usually solubility (kinetic) stands for the concentration staying in solution when a stock, usually in DMSO, is diluted into the medium. As a reminder, the AUC(0-t) is exposure summed from dosing to a finite time, without extrapolation to infinity. What is called bioavailability is the share of a dose that reaches the circulation, judged against a reference dose that is usually intravenous.

As to `CC(C)NC(=O)c1nn(-c2ccc(Br)cc2)c(=O)c2c(N)scc12`, the inhibition result in the data set filed under Homo sapiens is “inactive”. Further, in data set [1], the kinetic solubility is 13 µM (≈ 5.29 µg/mL). In addition, the inhibition worked out at 85% in data set [2], 58% in [3] and 55% in data set [4]. For the same compound, in the data set on HEK293, the Activity entry was “Non-toxic”. Moreover, the Drug uptake in the data set with Brain is 641 ng/g; in the data set on Plasma [5] it was 316 ng/mL.
With `CCN(C)C(=O)c1nn(-c2ccc(Cl)cc2)c(=O)c2c(N)scc12`, in the data set filed under Homo sapiens, the inhibition result was “inactive”. For the same compound, the solubility (kinetic) in data set [1] is 80 µM (≈ 29 µg/mL). Further, the inhibition came to 75% in data set [2], 62% in [3] and 58% in data set [4]. The Activity result in the data set on HEK293 was “Non-toxic”. Besides, the Drug uptake came to 122 ng/g in the data set on Brain and 138 ng/mL in the data set on Plasma [5].
With `CCNC(=O)c1nn(-c2ccc(Cl)cc2)c(=O)c2c(N)scc12`, the inhibition entry in the data set listed under Homo sapiens is “inactive”. This compound had a kinetic solubility in [1] of 32 µM (≈ 11.2 µg/mL). For the same compound, the inhibition is 84% in data set [2], 94% in [3] and 87% in data set [4]. Besides, in the data set on HEK293, the Activity result is “Non-toxic”. In addition, the Drug uptake in the data set with Brain was found to be 886 ng/g; with Plasma [5], 500 ng/mL.
For `CN(C)C(=O)c1nn(-c2ccc(Cl)cc2)c(=O)c2c(N)scc12`, the inhibition entry in the data set filed under Homo sapiens is “inactive”. The kinetic solubility in [1] is 32 µM (≈ 11.2 µg/mL). Besides, the inhibition in data set [2] is 75%; in [3], 69%; in data set [4] it was 69%. The Activity entry in the data set on HEK293 is “Non-toxic”. For the same compound, the values for the Drug uptake with Brain and in the data set with Plasma [5] were 14 ng/g and 30 ng/mL, respectively.
In the case of `CC(C)OC(=O)c1nn(-c2ccc(Cl)cc2)c(=O)c2c(N)scc12`, the inhibition entry in the data set listed under Homo sapiens was “inactive”. Besides, the solubility (kinetic) in data set [1] came to 32 µM (≈ 11.6 µg/mL). The inhibition in data set [2] worked out at 79%; in data set [3] it was 44%; in data set [4], 61%. The Activity entry with HEK293 was “Non-toxic”. In addition, the Drug uptake was found to be 436 ng/g with Brain and 84 ng/mL with Plasma [5]. Besides, in data set [6], the BPR was found to be 5.2.
In the case of `CCOC(=O)c1nn(-c2ccc(Cl)cc2)c(=O)c2c(N)scc12`, the inhibition result in the data set filed under Homo sapiens is “inactive”. This compound came in with a kinetic solubility in data set [1] of 13 µM (≈ 4.55 µg/mL). Moreover, the inhibition in data set [2] was determined as 71%; in data set [3] it was 70%; in data set [4] it was 48%. In the data set with HEK293, the Activity result was “Non-toxic”. The Drug uptake in the data set with Brain was determined as 67 ng/g; in the data set on Plasma [5] it was 20 ng/mL.
As for `CNC(=O)c1nn(-c2ccc(Cl)cc2)c(=O)c2c(N)scc12`, the inhibition result in the data set listed under Homo sapiens was “inactive”. Further, the kinetic solubility in [1] is 13 µM (≈ 4.35 µg/mL). Besides, the inhibition came out at 78% in data set [2], 68% in [3] and 61% in [4]. Moreover, in the data set on HEK293, the Activity entry is on record as “Non-toxic”. For the same compound, the Drug uptake stood at 34 ng/g in the data set on Brain and 70 ng/mL with Plasma [5].
Turning to `Nc1scc2c(C(=O)NC3CC3)nn(-c3ccc(Cl)cc3)c(=O)c12`, the Kp in [7] was 1.58. In addition, in the data set with Plasma [8], the “beta t1/2” value is “>= 2.5 hr”. In addition, the AUC(0-t) in data set [9] is 526 ng·h/mL; in data set [11] it was 469 ng·h/mL; in data set [12] it was 297 ng·h/mL. Further, the bioavailability in data set [10] turned out to be 70%. The inhibition result in the data set listed under Homo sapiens was “inactive”. The compound also showed a solubility (kinetic) in [1] of 32 µM (≈ 11.5 µg/mL). The values for the inhibition in data set [2], in data set [3] and in data set [4] were 83%, 69% and 58%, respectively. Besides, in the data set on HEK293, the Activity entry is “Non-toxic”. Further, the Drug uptake amounted to 1299 ng/g in the data set with Brain and 823 ng/mL in the data set on Plasma [5].
On to `Nc1scc2c(C(=O)O)nn(-c3ccc(Cl)cc3)c(=O)c12`, for which the inhibition entry in the data set listed under Homo sapiens was “inactive”. Moreover, the solubility (kinetic) in data set [1] is over 200 µM. Further, the inhibition stood at 84% in data set [2], 79% in data set [3] and 62% in data set [4]. Besides, the Activity result with HEK293 is given as “Non-toxic”. Besides, the Drug uptake with Brain worked out at 121 ng/g; with Plasma [5], 5230 ng/mL.
On to `CC(C)NC(=O)c1nn(-c2ccc(Cl)cc2)c(=O)c2c(N)scc12`, for which, in the data set filed under Homo sapiens, the inhibition result is “inactive”. In addition, the solubility (kinetic) in data set [1] was determined as 32 µM (≈ 11.6 µg/mL). The inhibition in [2] is 83%; in data set [3] it was 65%; in [4], 45%. Moreover, in the data set on HEK293, the Activity entry was “Non-toxic”. For the same compound, the figures for the Drug uptake with Brain and in the data set with Plasma [5] were 1100 ng/g and 499 ng/mL, respectively.
